Results: ChEMBL document CHEMBL4627300, “Discovery of 1,8-naphthyridin-2-one derivative as a potent and selective sphingomyelin synthase 2 inhibitor” (Bioorg Med Chem, 2020)
≈ marks a conversion by molar mass, not a printed value. Calls of active or inactive are those of the source. The calls are words filed in the database; no cut-off is given here.

Legend:
[1] = biological target: T1, Phosphatidylcholine:ceramide cholinephosphotransferase 2 (Homo sapiens, UniProt Q8NHU3); test: Inhibition of human recombinant C-terminal FLAG-tagged SMS2 expressed in Freestyle293 cell membrane using C14-phosphatidylcholineD72 and C17-ceramide pre-incubated for 60 mins followed by incubation with substrate for 30 mins measured by RapidFire/MS assay
T1 sequence (Q8NHU3 whole entry): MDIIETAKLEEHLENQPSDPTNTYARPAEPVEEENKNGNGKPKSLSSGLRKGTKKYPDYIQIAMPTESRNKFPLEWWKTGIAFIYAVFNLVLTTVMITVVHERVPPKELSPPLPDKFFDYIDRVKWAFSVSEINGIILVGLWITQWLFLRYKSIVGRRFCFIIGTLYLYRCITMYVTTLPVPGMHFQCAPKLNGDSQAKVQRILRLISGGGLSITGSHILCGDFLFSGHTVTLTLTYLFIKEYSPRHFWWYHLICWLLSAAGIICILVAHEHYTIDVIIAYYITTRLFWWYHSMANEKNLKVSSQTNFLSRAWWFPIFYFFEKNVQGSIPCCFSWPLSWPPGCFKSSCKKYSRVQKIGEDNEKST
Method in brief: (§1)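 C-terminal FLAG-tagged full-length SMS (human SMS1, mouse SMS2, human SMS2) transiently expressed in FreeStyle293 cells for 2 days; total membranes isolated by ultracentrifugation. Enzyme (30 µg/mL) preincubated 60 min with compound, then reacted 30 min at room temperature. Buffer: KCl, 0.1% BSA, 0.03% NP-40 substitute, 1 mM DTT, 10% DMSO. Substrates: 50 µM C14-PC-D72 and 1 µM C17-ceramide. Stopped with 2-propanol/formic acid containing C17-SM internal standard. Product C17-SM-d13 measured by RapidFire SPE and positive SRM MS. % inhibition calculated from peak area ratios against vehicle and no-reaction controls.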

[2] = biological target: T2, Phosphatidylcholine:ceramide cholinephosphotransferase 2 (Mus musculus, UniProt Q9D4B1); test: Inhibition of mouse recombinant C-terminal FLAG-tagged SMS2 expressed in mammalian expression system using C14-phosphatidylcholineD72 and C17-ceramide pre-incubated for 60 mins followed by incubation with substrate for 30 mins measured by RapidFire/MS assay; method in brief: as §1
T2 sequence (Q9D4B1 whole entry): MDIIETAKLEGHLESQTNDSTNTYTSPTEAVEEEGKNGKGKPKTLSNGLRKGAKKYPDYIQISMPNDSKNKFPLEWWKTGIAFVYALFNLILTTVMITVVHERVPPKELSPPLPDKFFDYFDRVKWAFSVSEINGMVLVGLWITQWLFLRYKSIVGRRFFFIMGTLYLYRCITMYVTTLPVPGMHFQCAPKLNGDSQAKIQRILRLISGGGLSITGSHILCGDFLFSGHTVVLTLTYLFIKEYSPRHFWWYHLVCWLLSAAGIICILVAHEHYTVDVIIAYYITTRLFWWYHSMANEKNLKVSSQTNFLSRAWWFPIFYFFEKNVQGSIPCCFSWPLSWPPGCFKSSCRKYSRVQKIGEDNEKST

[3] = biological target: T3, Phosphatidylcholine:ceramide cholinephosphotransferase 1 (Homo sapiens, UniProt Q86VZ5); test: Inhibition of human recombinant C-terminal FLAG-tagged SMS1 expressed in mammalian expression system using C14-phosphatidylcholineD72 and C17-ceramide pre-incubated for 60 mins followed by incubation with substrate for 30 mins measured by RapidFire/MS assay; method in brief: as §1
T3 sequence (Q86VZ5 whole entry): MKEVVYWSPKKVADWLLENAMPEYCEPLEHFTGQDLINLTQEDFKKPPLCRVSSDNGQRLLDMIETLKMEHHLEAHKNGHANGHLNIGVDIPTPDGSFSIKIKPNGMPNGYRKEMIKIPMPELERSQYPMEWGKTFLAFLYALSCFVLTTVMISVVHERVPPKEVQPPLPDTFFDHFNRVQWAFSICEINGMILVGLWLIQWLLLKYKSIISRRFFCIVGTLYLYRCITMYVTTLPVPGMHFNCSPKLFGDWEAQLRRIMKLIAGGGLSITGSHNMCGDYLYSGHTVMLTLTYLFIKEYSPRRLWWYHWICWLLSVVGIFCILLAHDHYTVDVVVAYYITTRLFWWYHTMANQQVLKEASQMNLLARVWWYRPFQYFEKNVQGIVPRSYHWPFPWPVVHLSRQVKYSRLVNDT

[4] = Permeability of compound in buffer solution at pH 7.4 by PAMPA method; format: ADME; details: read-out: permeability
Method in brief: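 Membrane permeability measured at pH 7.4.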

[5] = Aqueous solubility of DMSO dissolved compound in buffer solution at pH 6.8 by LC-MS/MS analysis; format: physicochemical
Method in brief: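 Compound in DMSO added to aqueous buffer at pH 6.8 and incubated. Precipitate removed by filter-plate filtration; dissolved compound in filtrate quantified by LC/MS/MS.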

[6] = Inhibition of SMS (unknown origin); design: species or system Homo sapiens
[7] = Cmax in KK-AY/Ta mouse at 100 mg/kg, po; format: ADME, organism-based; design: dose 100 mg/kg, route oral; details: in vivo
Method in brief: (§2)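 Single 100 mg/kg dose given orally or subcutaneously to KK-Ay/Ta mice. Plasma drug concentration followed to 24 h. […] MRT is the mean residence time.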

[8] = Drug concentration in KK-AY/Ta mouse at 100 mg/kg, sc measured upto 24 hrs; format: ADME, organism-based; details: in vivo, read-out: Drug uptake; method in brief: as §2
[9] = Cmax in KK-AY/Ta mouse at 100 mg/kg, sc; format: ADME, organism-based; design: dose 100 mg/kg, route subcutaneous; details: in vivo; method in brief: as §2
[10] = Drug concentration in KK-AY/Ta mouse at 100 mg/kg, po measured upto 24 hrs; format: ADME, organism-based; details: in vivo, read-out: Drug uptake; method in brief: as §2
[11] = Tmax in KK-AY/Ta mouse at 100 mg/kg, po; format: ADME, organism-based; details: in vivo; method in brief: as §2
[12] = Tmax in KK-AY/Ta mouse at 100 mg/kg, sc; format: ADME, organism-based; details: in vivo; method in brief: as §2
[13] = AUC (0 to 24 hrs) in KK-AY/Ta mouse at 100 mg/kg, po; format: ADME, organism-based; design: dose 100 mg/kg, time < 24 hr, route oral; details: in vivo; method in brief: as §2
[14] = AUC (0 to 24 hrs) in KK-AY/Ta mouse at 100 mg/kg, sc; format: ADME, organism-based; design: time < 24 hr, dose 100 mg/kg, route subcutaneous; details: in vivo; method in brief: as §2
[15] = MRT in KK-AY/Ta mouse at 100 mg/kg, po; format: ADME, organism-based; details: in vivo; method in brief: as §2
[16] = MRT in KK-AY/Ta mouse at 100 mg/kg, sc; format: ADME, organism-based; details: in vivo; method in brief: as §2
[17] = tested on: Mus musculus; test: In vivo inhibition of SMS2 in KK-AY/Ta mouse assessed as decrease in hepatic SM (22:00) levels at 100 mg/kg, sc qd for 7 days measured after last dosing by LC/MS analysis; format: functional, organism-based
Method in brief: (§3)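 Male KK-Ay/Ta mice, 10 weeks old, dosed orally or subcutaneously once or twice daily for 7 days; vehicle-treated controls. Livers removed under anesthesia the morning after the last dose. Tissue homogenized in isopropanol (100 mg/mL) by ball-mill and centrifuged; supernatant SM (22:0) measured by reverse-phase LC/MS.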

[18] = tested on: Mus musculus; test: In vivo inhibition of SMS2 in KK-AY/Ta mouse assessed as decrease in hepatic SM (22:00) levels at 200 mg/kg, sc bid for 7 days measured after last dosing by LC/MS analysis; format: functional, organism-based; method in brief: as §3
[19] = tested on: Mus musculus; test: In vivo inhibition of SMS2 in KK-AY/Ta mouse assessed as decrease in hepatic SM (22:00) levels at 100 mg/kg, po qd for 7 days measured after last dosing by LC/MS analysis; format: functional, organism-based; method in brief: as §3
[20] = tested on: Mus musculus; test: In vivo inhibition of SMS2 in KK-AY/Ta mouse assessed as decrease in hepatic SM (22:00) levels at 200 mg/kg, po bid for 7 days measured after last dosing by LC/MS analysis; format: functional, organism-based; method in brief: as §3

IC50 [1] | IC50 [2] | IC50 [3] | Papp [4] | solubility kinetic [5] | SMILES | other results
120 nM | 240 nM | 25 µM |  |  | CN(Cc1cc(C(F)(F)F)cc(C(F)(F)F)c1)C(=O)c1c(OCCCC(F)(F)F)c2ccccc2n(C)c1=O | 
210 nM | 120 nM | 14 µM |  |  | CN(Cc1cc(C(F)(F)F)cc(C(F)(F)F)c1)C(=O)c1c(OCCCc2ccccc2)c2ccccc2n(C)c1=O | 
2100 nM |  | > 100 µM |  |  | CCCOc1c(C(=O)N(C)Cc2cc(C(F)(F)F)cc(C(F)(F)F)c2)c(=O)n(C)c2ccccc12 | 
350 nM | 260 nM | > 100 µM |  |  | CC(C)CCOc1c(C(=O)N(C)Cc2cc(C(F)(F)F)cc(C(F)(F)F)c2)c(=O)n(C)c2ccccc12 | 
480 nM | 190 nM | 14 µM |  |  | CN(Cc1cc(C(F)(F)F)cc(C(F)(F)F)c1)C(=O)c1c(OCCCC2CCCCC2)c2ccccc2n(C)c1=O | 
380 nM | 590 nM | 22 µM |  |  | CN(Cc1cc(C(F)(F)F)cc(C(F)(F)F)c1)C(=O)c1c(OCCOCc2ccccc2)c2ccccc2n(C)c1=O | 
11000 nM |  | > 100 µM |  |  | CN(Cc1cc(C(F)(F)F)cc(C(F)(F)F)c1)C(=O)c1c(N2CCCCC2)c2ccccc2n(C)c1=O | 
 | 1100 nM | > 100 µM |  |  | CN(Cc1cc(C(F)(F)F)cc(C(F)(F)F)c1)C(=O)c1c(N2CCCC2)c2ccccc2n(C)c1=O | 

More lines, now with the values behind:

SMILES | IC50 [1] | IC50 [2] | IC50 [3] | Papp [4] | solubility kinetic [5] | other results
COc1cc(CN(C)C(=O)c2c(OCCCC3CCN(C(=O)OC(C)(C)C)CC3)c3cnccc3n(C)c2=O)cc(OC)c1 | 1600 nM | 340 nM | > 100 µM | 26 ×10⁻⁶ cm/s | 33 µg/mL (≈ 54.2 µM) | 
CN(Cc1cc(C(F)(F)F)cc(C(F)(F)F)c1)C(=O)c1c(N2CCC(OCc3ccccc3)C2)c2ccccc2n(C)c1=O (centres undefined) | 610 nM | 660 nM | 15 µM |  |  | 
COc1cc(CN(C)C(=O)c2c(OCCCC3CCN(C(=O)OC4(C)CC4)CC3)c3cccnc3n(C)c2=O)cc(OC)c1 | 300 nM | 14 nM | 18 µM | 20 ×10⁻⁶ cm/s | 16 µg/mL (≈ 26.4 µM) | 
S=C(S)OC1C[C@H]2C[C@@H]1[C@H]1CCC[C@@H]21 (some centres undefined) |  |  |  |  |  | IC50 [6]: > 100 µM
COc1cc(CN(C)C(=O)c2c(OCCCC3CCN(C(=O)OC4(C)CC4)CC3)c3cccnc3n(C)c2=O)cc(C(F)(F)F)c1 | 45 nM | 2.2 nM | 2.4 µM | 42.4 ×10⁻⁶ cm/s | 0.79 µg/mL (≈ 1.23 µM) | Cmax [7]: 6500 ng/mL; concentration at 24 h [8]: 230 ng/mL; Cmax [9]: 700 ng/mL; concentration at 24 h [10]: 7 ng/mL; Tmax [11]: 49.8 min; Tmax [12]: 8 h; AUC(0-t) at 24 h [13]: 18000 ng·h/mL; AUC(0-t) at 24 h [14]: 12000 ng·h/mL; MRT [15]: 3 h; MRT [16]: 9.4 h; inhibition [17]: Active; inhibition [18]: Active; inhibition [19]: inactive; inhibition [20]: inactive
COc1cc(CN(C)C(=O)c2c(OCCCC3CCN(C(=O)OC(C)(C)C)CC3)c3ccccc3n(C)c2=O)cc(OC)c1 | 91 nM | 19 nM | 19 µM | 29.5 ×10⁻⁶ cm/s | 1.8 µg/mL (≈ 2.96 µM) | 
CCOc1cc(CN(C)C(=O)c2c(OCCCC3CCN(C(=O)OC(C)(C)C)CC3)c3ccccc3n(C)c2=O)cc(OCC)c1 | 380 nM | 51 nM | 15 µM | 27.5 ×10⁻⁶ cm/s | < 0.08 µg/mL | 
CN(Cc1cc(C(F)(F)F)cc(C(F)(F)F)c1)C(=O)c1c(OCCCC2CCN(C(=O)OC3(C)CC3)CC2)c2cccnc2n(C)c1=O | 47 nM | 3 nM | 0.85 µM | 72.1 ×10⁻⁶ cm/s | < 0.3 µg/mL | 
COc1cc(CN(C)C(=O)c2c(OCCCC3CCN(C(=O)OC(C)(C)C)CC3)c3cccnc3n(C)c2=O)cc(OC)c1 | 130 nM | 32 nM | 10 µM | 24.1 ×10⁻⁶ cm/s | 7.3 µg/mL (≈ 12 µM) | 
CN(Cc1cc(C(F)(F)F)cc(C(F)(F)F)c1)C(=O)c1c(OCCCC2CCN(C(=O)OC(C)(C)C)CC2)c2ccccc2n(C)c1=O | 30 nM | 7.7 nM | 3.4 µM | 1.1 ×10⁻⁶ cm/s | < 0.16 µg/mL | 
